This is an account of results in ChEMBL document CHEMBL1137618, “Synthesis and structure-activity relationship studies of 3,6-diazabicyclo[3.2.0]heptanes as novel alpha4beta2 nicotinic acetylcholine receptor selective agonists” (J Med Chem, 2007).

The structures appear in SMILES notation.

Assay [1] in a line: Displacement of [3H]cytisine from neuronal nicotinic acetylcholine receptor in rat brain membrane. In kind it is cell membranes. Background: Displacement assays read how much labelled ligand stays bound in the presence of the test substance.
The target of assay [2] is T1, Neuronal acetylcholine receptor; alpha3/beta4 (Homo sapiens, UniProt P30926+P32297). In words: Agonist activity at recombinant human alpha-3-beta-4 nAChR expressed in HEK293 cells assessed as induction of calcium influx by FLIPR assay. In kind it is functional, cell-based.
T1 sequence (P30926 whole entry): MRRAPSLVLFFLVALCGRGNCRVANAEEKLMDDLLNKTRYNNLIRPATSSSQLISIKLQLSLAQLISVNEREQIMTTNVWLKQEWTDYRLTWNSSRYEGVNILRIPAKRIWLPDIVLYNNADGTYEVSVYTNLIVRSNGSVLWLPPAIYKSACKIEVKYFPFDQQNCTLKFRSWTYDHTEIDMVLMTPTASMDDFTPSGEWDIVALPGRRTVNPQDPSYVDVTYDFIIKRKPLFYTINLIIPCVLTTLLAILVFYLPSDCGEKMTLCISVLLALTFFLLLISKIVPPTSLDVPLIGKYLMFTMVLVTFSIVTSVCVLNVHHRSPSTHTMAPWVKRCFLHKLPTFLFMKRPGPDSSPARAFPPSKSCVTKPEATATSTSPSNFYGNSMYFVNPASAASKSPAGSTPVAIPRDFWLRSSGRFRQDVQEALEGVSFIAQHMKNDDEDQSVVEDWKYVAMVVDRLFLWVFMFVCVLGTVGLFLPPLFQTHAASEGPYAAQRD
T1 sequence (P32297 whole entry): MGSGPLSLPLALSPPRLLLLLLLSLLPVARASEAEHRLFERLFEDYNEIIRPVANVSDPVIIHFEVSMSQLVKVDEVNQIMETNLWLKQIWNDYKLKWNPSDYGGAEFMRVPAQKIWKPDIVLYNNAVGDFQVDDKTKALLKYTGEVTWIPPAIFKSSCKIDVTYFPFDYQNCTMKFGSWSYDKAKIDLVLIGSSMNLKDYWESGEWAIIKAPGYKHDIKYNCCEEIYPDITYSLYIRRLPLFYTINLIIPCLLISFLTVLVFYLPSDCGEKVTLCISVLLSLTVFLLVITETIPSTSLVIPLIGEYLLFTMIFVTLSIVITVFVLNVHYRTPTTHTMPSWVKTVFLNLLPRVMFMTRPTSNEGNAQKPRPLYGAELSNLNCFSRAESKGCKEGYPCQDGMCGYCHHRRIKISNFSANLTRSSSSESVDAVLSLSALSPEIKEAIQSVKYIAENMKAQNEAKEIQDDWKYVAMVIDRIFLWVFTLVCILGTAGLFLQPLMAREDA
Assay [3] deals with T2, Neuronal acetylcholine receptor; alpha4/beta2 (Homo sapiens, UniProt P17787+P43681). As to the kind of experiment: Agonist activity at recombinant human alpha-4-beta-2 nAChR expressed in HEK293 cells assessed as induction of calcium influx by FLIPR assay relative to nicotine. In kind it is functional, cell-based. An outline of the steps:
(§1)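 HEK-293 lines stably expressing human α4β2 or α3β4 nAChR, grown 24-48 h at 37 °C on poly-D-lysine in DMEM/10% FBS. Loaded with 2-4 µM Fluo-4 AM for ~0.75-1 h at room temperature in the dark, in NMDG Ringer pH 7.4. Serial log dilutions added, then peak calcium fluorescence read on FLIPR after buffer-blank subtraction.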

Assay [4] concerns the target T2, Neuronal acetylcholine receptor; alpha4/beta2. As to the kind of experiment: Agonist activity at recombinant human alpha-4-beta-2 nAChR expressed in HEK293 cells assessed as induction of calcium influx by FLIPR assay. In kind it is functional, cell-based.
The target of assay [5] is T1, Neuronal acetylcholine receptor; alpha3/beta4. As to the kind of experiment: Agonist activity at recombinant human alpha3beta4 nAChR expressed in HEK293 cells assessed as induction of calcium influx by FLIPR assay relative to nicotine. In kind it is functional, cell-based. An outline of the steps: as §1

T2 sequence (P17787 whole entry): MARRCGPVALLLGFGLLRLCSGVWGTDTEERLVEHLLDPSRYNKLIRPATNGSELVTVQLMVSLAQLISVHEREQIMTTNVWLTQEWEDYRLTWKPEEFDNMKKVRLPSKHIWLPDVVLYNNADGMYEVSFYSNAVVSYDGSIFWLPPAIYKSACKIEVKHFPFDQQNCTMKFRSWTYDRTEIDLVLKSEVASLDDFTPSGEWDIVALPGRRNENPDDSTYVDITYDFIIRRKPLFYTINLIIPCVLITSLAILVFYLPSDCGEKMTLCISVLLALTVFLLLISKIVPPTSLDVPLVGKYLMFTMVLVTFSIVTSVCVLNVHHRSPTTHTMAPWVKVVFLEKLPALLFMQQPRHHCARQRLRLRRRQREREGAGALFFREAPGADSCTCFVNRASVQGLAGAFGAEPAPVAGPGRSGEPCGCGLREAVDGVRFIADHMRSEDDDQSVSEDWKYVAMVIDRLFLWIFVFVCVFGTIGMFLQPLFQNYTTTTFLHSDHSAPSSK
T2 sequence (P43681 whole entry): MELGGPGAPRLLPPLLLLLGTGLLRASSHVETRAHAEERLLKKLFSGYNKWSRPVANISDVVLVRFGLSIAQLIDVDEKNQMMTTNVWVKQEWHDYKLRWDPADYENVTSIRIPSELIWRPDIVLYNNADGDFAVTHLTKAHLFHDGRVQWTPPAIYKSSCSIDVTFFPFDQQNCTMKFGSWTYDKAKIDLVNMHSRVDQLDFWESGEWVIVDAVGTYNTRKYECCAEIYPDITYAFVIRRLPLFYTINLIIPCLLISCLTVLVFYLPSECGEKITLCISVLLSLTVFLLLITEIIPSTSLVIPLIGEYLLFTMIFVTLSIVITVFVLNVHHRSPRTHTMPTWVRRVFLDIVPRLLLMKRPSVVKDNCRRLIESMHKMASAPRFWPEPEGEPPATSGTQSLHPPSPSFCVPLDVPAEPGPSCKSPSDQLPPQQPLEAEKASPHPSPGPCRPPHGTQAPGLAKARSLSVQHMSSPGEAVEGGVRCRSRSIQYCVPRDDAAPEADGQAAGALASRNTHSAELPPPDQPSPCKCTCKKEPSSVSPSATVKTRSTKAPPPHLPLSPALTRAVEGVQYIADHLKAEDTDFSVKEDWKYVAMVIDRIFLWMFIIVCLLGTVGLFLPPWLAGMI

On to `Cc1ncc(N2C[C@@H]3CNC[C@@H]32)cc1C#N`, for which affinity in assay [1] was put at a Ki of 0.7 nM. For the same molecule, the “Log Ki” value in assay [1] is given as -9.18. For the same molecule, the EC50 was 1600 nM in assay [2] (read-out: EC50) and 500 nM in assay [4] (read-out: EC50). Further, the Activity in assay [3] is 116%; in assay [5], 95%.

Turning to `c1cncc(N2C[C@H]3CN[C@H]3C2)c1`, in assay [1], the inhibition constant (Ki) was 0.1 nM. Also, the “Log Ki” value in assay [1] is -9.96. The half-maximal effective concentration (EC50) in assay [2] (read-out: EC50) was 6000 nM; in assay [2] (read-out: Log EC50 (converted)) it was 603 nM; in assay [4] (read-out: EC50) it was 300 nM. Also, the figures for the Activity in assay [3] and in assay [5] were 181% and 119%, respectively.

The molecule `N#Cc1cncc(N2C[C@H]3CN[C@H]3C2)c1` displayed a Ki in assay [1] of 0.1 nM. Also, in assay [1], the “Log Ki” value was -9.92. The 50% effective concentration (EC50) is 300 nM in assay [2] (read-out: EC50), 600 nM in assay [4] (read-out: EC50) and 417 nM in assay [4] (read-out: Log EC50 (converted)). Further, the values for the Activity in assay [3] and in assay [5] were 123% and 102%, respectively.

As to `Clc1ccc(N2C[C@@H]3CN[C@@H]3C2)cn1`, the Ki in assay [1] was determined as 0.6 nM. Besides, in assay [1], the “Log Ki” value was -9.24. The EC50 was 400 nM in assay [2] (read-out: EC50), 200 nM in assay [4] (read-out: EC50) and 162 nM in assay [4] (read-out: Log EC50 (converted)). Moreover, the Activity came out at 162% in assay [3] and 110% in assay [5].

`c1cncc(N2C[C@H]3CNC[C@H]32)c1` came in with a Ki in assay [1] of 1.3 nM. For the same molecule, the “Log Ki” value in assay [1] is on record as -8.88. Besides, the EC50 in assay [2] (read-out: EC50) is 2940 nM; in assay [2] (read-out: Log EC50 (converted)), 29500 nM; in assay [4] (read-out: EC50), 1900 nM; in assay [4] (read-out: Log EC50 (converted)), 1820 nM. Besides, the Activity in assay [3] stood at 116%; in assay [5], 62%.

With `N#Cc1cncc(N2C[C@@H]3CNC[C@@H]32)c1`, the Ki in assay [1] stood at 0.9 nM. In assay [1], the “Log Ki” value is listed as -9.07. Besides, the EC50 was 13700 nM in assay [2] (read-out: EC50), 12300 nM in assay [2] (read-out: Log EC50 (converted)), 11400 nM in assay [4] (read-out: EC50) and 9120 nM in assay [4] (read-out: Log EC50 (converted)). In addition, the Activity in assay [3] worked out at 34%; in assay [5], 47%.

Regarding `Brc1cncc(N2C[C@@H]3CN[C@@H]3C2)c1`, affinity in assay [1] was put at a Ki of 1.4 nM. Besides, the “Log Ki” value in assay [1] was -8.84. Further, the concentration for a half-maximal effect (EC50) in assay [2] (read-out: EC50) was 9100 nM; in assay [4] (read-out: EC50), 6500 nM; in assay [4] (read-out: Log EC50 (converted)), 6170 nM. Moreover, the Activity was 53% in assay [3] and 68% in assay [5].

Molecule `Cc1cncc(N2C[C@@H]3CN[C@@H]3C2)c1` registered an inhibition constant Ki in assay [1] of 2.5 nM. In addition, in assay [1], the “Log Ki” value is recorded as -8.61. Also, the EC50 was 8000 nM in assay [2] (read-out: EC50), 33100 nM in assay [2] (read-out: Log EC50 (converted)), 39900 nM in assay [4] (read-out: EC50) and 30900 nM in assay [4] (read-out: Log EC50 (converted)). The Activity is 76% in assay [3] and 74% in assay [5].

Regarding `Clc1cc(N2C[C@H]3CN[C@H]3C2)cnc1Cl`, the Ki in assay [1] turned out to be 0.04 nM. In addition, the “Log Ki” value in assay [1] is reported as -10.4. The EC50 in assay [2] (read-out: EC50) is 50 nM; in assay [4] (read-out: EC50) it was 400 nM; in assay [4] (read-out: Log EC50 (converted)), 41.7 nM. The Activity came out at 162% in assay [3] and 98% in assay [5].

As for `Cc1cncc(N2C[C@@H]3CNC[C@@H]32)c1`, the Ki in assay [1] was determined as 1.1 nM. For the same molecule, the “Log Ki” value in assay [1] is -8.94. Also, the EC50 in assay [2] (read-out: EC50) was 16900 nM; in assay [4] (read-out: EC50), 10400 nM. Also, the Activity in assay [3] is 68%; in assay [5] it was 74%.

With `Cc1ncc(N2C[C@H]3CN[C@H]3C2)cc1C#N`, the inhibition constant Ki in assay [1] turned out to be 0.06 nM. Also, in assay [1], the “Log Ki” value is on record as -10.22. In addition, the EC50 is 90 nM in assay [2] (read-out: EC50), 500 nM in assay [4] (read-out: EC50) and 43.7 nM in assay [4] (read-out: Log EC50 (converted)). Besides, the Activity in assay [3] was 136%; in assay [5], 101%.

Molecule `Brc1cncc(N2C[C@@H]3CNC[C@@H]32)c1` gave a Ki in assay [1] of 1.5 nM. For the same molecule, the “Log Ki” value in assay [1] is -8.83. Moreover, the EC50 in assay [2] (read-out: EC50) was 6600 nM; in assay [2] (read-out: Log EC50 (converted)) it was 3090 nM; in assay [4] (read-out: EC50) it was 11400 nM; in assay [4] (read-out: Log EC50 (converted)), 8710 nM. Besides, the figures for the Activity in assay [3] and in assay [5] were 20% and 23%, respectively.

With `Cc1cc(N2C[C@H]3CN[C@H]3C2)cnc1C`, the Ki in assay [1] came to 0.3 nM. Also, the “Log Ki” value in assay [1] was -9.59. Further, the results for the EC50 in assay [2] (read-out: EC50) and in assay [4] (read-out: EC50) were 3300 nM and 200 nM, respectively. Also, the Activity in assay [3] was 124%; in assay [5] it was 96%.

Molecule `COc1cc(N2C[C@H]3CNC[C@H]32)cnc1Br` returned a Ki in assay [1] of 0.2 nM. The “Log Ki” value in assay [1] is reported as -9.68. For the same molecule, the results for the EC50 in assay [2] (read-out: EC50) and in assay [4] (read-out: EC50) were 1800 nM and 900 nM, respectively. In addition, the Activity in assay [3] is 118%; in assay [5] it was 94%.

Molecule `Clc1ccc(N2C[C@@H]3CNC[C@@H]32)cn1` showed a Ki in assay [1] of 1.3 nM. Moreover, the “Log Ki” value in assay [1] is recorded as -8.9. Moreover, the values for the EC50 in assay [2] (read-out: EC50) and in assay [4] (read-out: EC50) were 1200 nM and 300 nM, respectively. Further, the Activity stood at 107% in assay [3] and 94% in assay [5].

In assay [1], `c1cncc(N2C[C@@H]3CNC[C@@H]32)c1` gave a Ki of 0.7 nM. For the same molecule, in assay [1], the “Log Ki” value is listed as -9.15. Moreover, the EC50 in assay [2] (read-out: EC50) is 9700 nM; in assay [4] (read-out: EC50), 2800 nM; in assay [4] (read-out: Log EC50 (converted)) it was 2690 nM. The values for the Activity in assay [3] and in assay [5] were 101% and 97%, respectively.

On to `Clc1cc(N2C[C@@H]3CNC[C@@H]32)cnc1Cl`, for which the affinity in assay [1] corresponds to a Ki of 1.2 nM. Further, in assay [1], the “Log Ki” value is reported as -8.93. For the same molecule, the results for the EC50 in assay [2] (read-out: EC50) and in assay [4] (read-out: EC50) were 2600 nM and 900 nM, respectively. For the same molecule, the figures for the Activity in assay [3] and in assay [5] were 110% and 87%, respectively.

In turn, `N#Cc1cncc(N2C[C@@H]3CN[C@@H]3C2)c1` yielded a Ki in assay [1] of 1.7 nM. Also, the “Log Ki” value in assay [1] is listed as -8.77. For the same molecule, the concentration giving a half-maximal response (EC50) in assay [2] (read-out: EC50) is 7100 nM; in assay [4] (read-out: EC50), 14600 nM; in assay [4] (read-out: Log EC50 (converted)), 13200 nM. Moreover, the Activity in assay [3] is 102%; in assay [5], 84%.

Regarding `N#Cc1cc(N2C[C@H]3CNC[C@H]32)cnc1Br`, affinity in assay [1] was put at a Ki of 0.3 nM. Also, the “Log Ki” value in assay [1] is recorded as -9.6. Also, the EC50 in assay [2] (read-out: EC50) is 2000 nM; in assay [4] (read-out: EC50), 400 nM; in assay [4] (read-out: Log EC50 (converted)) it was 324 nM. Besides, the Activity in assay [3] was determined as 100%; in assay [5] it was 95%.

Turning to `COc1cc(N2C[C@@H]3CN[C@@H]3C2)cnc1Br`, affinity in assay [1] was put at a Ki of 1.9 nM. Further, in assay [1], the “Log Ki” value was -8.71. Moreover, the concentration for a half-maximal effect (EC50) in assay [2] (read-out: EC50) was 4000 nM; in assay [4] (read-out: EC50), 2200 nM. For the same molecule, the figures for the Activity in assay [3] and in assay [5] were 64% and 72%, respectively.

The molecule `Clc1ccc(N2C[C@H]3CNC[C@H]32)cn1` displayed a Ki in assay [1] of 1.2 nM. The “Log Ki” value in assay [1] is listed as -8.91. Moreover, the EC50 in assay [2] (read-out: EC50) is 1100 nM; in assay [4] (read-out: EC50), 600 nM; in assay [4] (read-out: Log EC50 (converted)), 537 nM. Moreover, the Activity in assay [3] stood at 127%; in assay [5], 104%.

In assay [1], `N#Cc1cc(N2C[C@@H]3CN[C@@H]3C2)cnc1Br` yielded a Ki of 0.3 nM. In assay [1], the “Log Ki” value is listed as -9.51. Further, the EC50 in assay [2] (read-out: EC50) came out at 600 nM; in assay [4] (read-out: EC50), 800 nM. Besides, the figures for the Activity in assay [3] and in assay [5] were 146% and 91%, respectively.

The Ki is a dissociation constant, usually derived from enzyme kinetics or from competition with a known ligand. A higher Ki goes with a looser hold on the target. The term EC50 denotes the concentration at which the effect is half-maximal.
